Source: ChEMBL document CHEMBL2029224, “Prenylation at the indole ring leads to a significant increase of cytotoxicity of tryptophan-containing cyclic dipeptides” (Bioorg Med Chem Lett, 2012)
Converted amounts (≈) assume the structure as drawn.

Legend:
Type in all cases: functional, cell-based
A2780 [1] = assay: Cytotoxicity against human cisplatin sensitive A2780 cells after 72 hrs by MTT assay; conditions: A2780, 72 h
How it was run: (§1)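 Cells kept in RPMI 1640 with 10% FCS and penicillin/streptomycin at 37 °C, 5% CO2, grown to 80% confluency. Seeded at 30,000 cells/well (K562) or 8,000 cells/well (A2780 sens and cisplatin-resistant CisR). After 24 h, exposed to increasing concentrations for 72 h. MTT added, formazan dissolved in DMSO, absorbance read at 544/690 nm. Viability relative to untreated cells (100%), triplicates, IC50.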

K562 = assay: Cytotoxicity against human K562 cells after 72 hrs by MTT assay; conditions: K562, 72 h; how it was run: as §1
A2780 [2] = assay: Cytotoxicity against human cisplatin resistant A2780 cells after 72 hrs by MTT assay; conditions: A2780, 72 h; how it was run: as §1
[3] = Cytotoxicity against mouse tsFT210 cells

SMILES	IC50 (A2780 [1]) [µM]	IC50 (K562) [µM]	IC50 (A2780 [2]) [µM]	MIC [3] [µM]	IC50 ([3]; tsFT210) [µM]
CC(C)=CCc1[nH]c2ccccc2c1C[C@@H]1NC(=O)[C@H]2CCCN2C1=O	106	34.7	92		
CC(C)=CCc1[nH]c2ccccc2c1C[C@@H]1NC(=O)[C@@H]2CCCN2C1=O [TRYPROSTATIN B]	82.8	21.1	85.9	4.4 (≈ 1.55 µg/mL)	18.8
CC(C)=CCc1[nH]c2ccccc2c1C[C@@H]1NC(=O)[C@H](Cc2c[nH]cn2)NC1=O	91.8	32.2	91.7		
O=C1CNC(=O)[C@H](Cc2c[nH]c3ccccc23)N1	> 100	> 100	> 100		
CC(C)=CCc1[nH]c2ccccc2c1C[C@@H]1NC(=O)[C@@H](C)NC1=O	77.2	34.5	77		
CC(C)=CCc1[nH]c2ccccc2c1C[C@H]1NC(=O)[C@H](C)NC1=O	86.2	35.3	84.3		
CC(C)=CCc1[nH]c2ccccc2c1C[C@@H]1NC(=O)[C@H](Cc2c[nH]c3ccccc23)NC1=O	89.7	29.8	80.8		
CC(C)=CCc1[nH]c2ccccc2c1C[C@@H]1NC(=O)[C@H](C)NC1=O	89.8	35.2	82.2		
O=C1N[C@@H](Cc2c[nH]c3ccccc23)C(=O)N[C@H]1Cc1c[nH]cn1	> 100	> 100	> 100		
CC(C)C[C@@H]1NC(=O)[C@H](Cc2c[nH]c3ccccc23)NC1=O	> 100	> 100	> 100		
C[C@H]1NC(=O)[C@@H](Cc2c[nH]c3ccccc23)NC1=O	> 100	> 100	> 100		
O=C1N[C@H](Cc2c[nH]c3ccccc23)C(=O)N2CCC[C@@H]12	> 100	> 100	> 100		
C[C@@H]1NC(=O)[C@@H](Cc2c[nH]c3ccccc23)NC1=O	> 100	> 100	> 100		
CC(C)=CCc1[nH]c2ccccc2c1C[C@H]1NC(=O)[C@H]2CCCN2C1=O	93.1	30.9	85.6		
O=C1N[C@@H](Cc2c[nH]c3ccccc23)C(=O)N2CCC[C@H]12	> 100	> 100	> 100		
CC(C)=CCc1[nH]c2ccccc2c1C[C@@H]1NC(=O)[C@H](Cc2ccc(O)cc2)NC1=O	89.8	31.6	83.3		
O=C1N[C@H](Cc2c[nH]c3ccccc23)C(=O)N2CCC[C@H]12	> 100	> 100	> 100		
O=C1N[C@@H](Cc2c[nH]c3ccccc23)C(=O)N[C@H]1Cc1ccc(O)cc1	> 100	> 100	> 100		
CC(C)=CCc1[nH]c2ccccc2c1C[C@@H]1NC(=O)[C@H](Cc2ccccc2)NC1=O	87	70.4	81.6		
CC(C)=CCc1[nH]c2ccccc2c1C[C@H]1NC(=O)[C@@H](C)NC1=O	85	34.7	81.1		
O=C1N[C@@H](Cc2c[nH]c3ccccc23)C(=O)N[C@H]1Cc1c[nH]c2ccccc12	> 100	> 100	> 100		
C[C@@H]1NC(=O)[C@H](Cc2c[nH]c3ccccc23)NC1=O	> 100	> 100	> 100		
CC(C)=CCc1[nH]c2ccccc2c1C[C@@H]1NC(=O)CNC1=O	82.4	16.7	85.2		
O=C1N[C@@H](Cc2c[nH]c3ccccc23)C(=O)N2CCC[C@@H]12 [BREVIANAMIDE F]	> 100	> 100	> 100		
C[C@H]1NC(=O)[C@H](Cc2c[nH]c3ccccc23)NC1=O	> 100	> 100	> 100		
CC(C)=CCc1[nH]c2ccccc2c1C[C@H]1NC(=O)[C@@H]2CCCN2C1=O	100	40.4	87.8		
O=C1N[C@@H](Cc2c[nH]c3ccccc23)C(=O)N[C@H]1Cc1ccccc1	> 100	> 100	> 100		
CC(C)=CCc1[nH]c2ccccc2c1C[C@@H]1NC(=O)[C@H](CC(C)C)NC1=O	92.6	30.1	75		
